Measured values reported in ChEMBL document CHEMBL1150672, “Chemical transformations on botryane skeleton. Effect on the cytotoxic activity” (J Nat Prod, 2003).
Converted amounts (≈) assume the structure as drawn.

System: not listed separately
Assay: Cytotoxicity against human IMR90 cells after 24 hrs by MTT assay
Assay type: cell-based, IMR-90
Settings: read-out: ID50
Procedure, shortened: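 IMR-90 embryonic fibroblasts (ATCC) were grown in DMEM with 10% FCS and 1% glutamine at 37 °C, 5% CO2. Cells were plated at 4 or 8×10^3/well and attached overnight. They were treated 24 h, in duplicate, with compounds from methanol stocks diluted in medium, with a methanol blank. MTT (5 mg/mL stock) was added for 4 h, formazan dissolved in DMSO, and read at 550 nm.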

SMILES | CC50 at 24 h [µg/mL]
CC(=O)O[C@H]1C[C@@H](C)[C@@H]2COC(C)(C)OC[C@@]3(C)CC(C)(C)[C@H]1[C@]23O | > 10
CC(=O)O[C@H]1C[C@@H](C)[C@@H]2COC(=O)[C@@]3(C)CC(C)(C)[C@H]1[C@]23O | > 10
C[C@@H]1CC=C2C(=C1C=O)[C@@](C)(C=O)CC2(C)C | 1 (≈ 4.3 µM)
CC(=O)O[C@H]1C[C@@H](C)[C@H](C(=O)O)[C@@]2(O)[C@@H]1C(C)(C)C[C@]2(C)CO [BOTRYOLOIC ACID] | > 10
COC(=O)[C@@]1(C)CC(C)(C)[C@@H]2[C@@H](O)C[C@@H](C)[C@H](C=O)[C@@]21O [METHYL BOTRYALOATE] | > 10
CC(=O)O[C@H]1C[C@@H](C)[C@@H]2[C@@H](O)OC[C@@]3(C)CC(C)(C)[C@H]1[C@]23O [DIHYDROBOTRYDIAL] | > 10
CC(=O)O[C@H]1C[C@@H](C)[C@@H]2[C@H](O)OC[C@@]3(C)CC(C)(C)[C@H]1[C@]23O | > 10
CC1(C)C[C@](C)(CO)c2c1ccc(CO)c2CO | > 10
CC(=O)O[C@H]1C[C@@H](C)[C@H](C=O)[C@@]2(O)[C@@H]1C(C)(C)C[C@]2(C)C=O [BOTRYDIAL] | 10 (≈ 32.2 µM)
Cc1ccc2c(c1C=O)[C@@](C)(C=O)CC2(C)C | 10 (≈ 43.4 µM)

System: not listed separately
Assay: Cytotoxicity against HUVEC after 24 hrs by MTT assay
Assay type: cell-based
Settings: human, read-out: ID50
Procedure, shortened: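 Primary HUVEC from newborns, grown in DMEM/medium 199 with 20% FCS, 10 mM HEPES, heparin and ECGS at 37 °C, 5% CO2. Cells were seeded at 4 or 8×10^3/well and attached overnight. Compounds were added from methanol solutions diluted in medium, with a methanol blank, for 24 h in duplicate. MTT (5 mg/mL stock) was added for 4 h, formazan dissolved in DMSO, and A550 read.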

SMILES | CC50 at 24 h [µg/mL]
CC(=O)O[C@H]1C[C@@H](C)[C@@H]2COC(C)(C)OC[C@@]3(C)CC(C)(C)[C@H]1[C@]23O | > 10
CC(=O)O[C@H]1C[C@@H](C)[C@@H]2COC(=O)[C@@]3(C)CC(C)(C)[C@H]1[C@]23O | > 10
C[C@@H]1CC=C2C(=C1C=O)[C@@](C)(C=O)CC2(C)C | 1 (≈ 4.3 µM)
CC(=O)O[C@H]1C[C@@H](C)[C@H](C(=O)O)[C@@]2(O)[C@@H]1C(C)(C)C[C@]2(C)CO [BOTRYOLOIC ACID] | > 10
COC(=O)[C@@]1(C)CC(C)(C)[C@@H]2[C@@H](O)C[C@@H](C)[C@H](C=O)[C@@]21O [METHYL BOTRYALOATE] | > 10
CC(=O)O[C@H]1C[C@@H](C)[C@@H]2[C@@H](O)OC[C@@]3(C)CC(C)(C)[C@H]1[C@]23O [DIHYDROBOTRYDIAL] | > 10
CC(=O)O[C@H]1C[C@@H](C)[C@@H]2[C@H](O)OC[C@@]3(C)CC(C)(C)[C@H]1[C@]23O | > 10
CC1(C)C[C@](C)(CO)c2c1ccc(CO)c2CO | > 10
CC(=O)O[C@H]1C[C@@H](C)[C@H](C=O)[C@@]2(O)[C@@H]1C(C)(C)C[C@]2(C)C=O [BOTRYDIAL] | 1 (≈ 3.22 µM)
Cc1ccc2c(c1C=O)[C@@](C)(C=O)CC2(C)C | 5 (≈ 21.7 µM)

System: HT-1080
Assay: Cytotoxicity against human HT1080 cells after 24 hrs by MTT assay
Assay type: functional
Settings: HT-1080, 24 h, read-out: ID50 (the source's name)
Procedure, shortened: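 HT-1080 cells (ATCC) were kept in DMEM with 10% FCS, 1% glutamine and 1% vitamins at 37 °C, 5% CO2. Cells were seeded at 4 or 8×10^3/well and attached overnight, then exposed for 24 h in duplicate to methanol-dissolved compounds diluted in medium, with a methanol blank. MTT (5 mg/mL stock) was given for 4 h, formazan solubilized in DMSO, and absorbance read at 550 nm.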

SMILES | IC50 [µg/mL]
CC(=O)O[C@H]1C[C@@H](C)[C@@H]2COC(C)(C)OC[C@@]3(C)CC(C)(C)[C@H]1[C@]23O | > 10
CC(=O)O[C@H]1C[C@@H](C)[C@@H]2COC(=O)[C@@]3(C)CC(C)(C)[C@H]1[C@]23O | > 10
C[C@@H]1CC=C2C(=C1C=O)[C@@](C)(C=O)CC2(C)C | 1 (≈ 4.3 µM)
CC(=O)O[C@H]1C[C@@H](C)[C@H](C(=O)O)[C@@]2(O)[C@@H]1C(C)(C)C[C@]2(C)CO [BOTRYOLOIC ACID] | > 10
COC(=O)[C@@]1(C)CC(C)(C)[C@@H]2[C@@H](O)C[C@@H](C)[C@H](C=O)[C@@]21O [METHYL BOTRYALOATE] | > 10
CC(=O)O[C@H]1C[C@@H](C)[C@@H]2[C@@H](O)OC[C@@]3(C)CC(C)(C)[C@H]1[C@]23O [DIHYDROBOTRYDIAL] | > 10
CC(=O)O[C@H]1C[C@@H](C)[C@@H]2[C@H](O)OC[C@@]3(C)CC(C)(C)[C@H]1[C@]23O | > 10
CC1(C)C[C@](C)(CO)c2c1ccc(CO)c2CO | > 10
CC(=O)O[C@H]1C[C@@H](C)[C@H](C=O)[C@@]2(O)[C@@H]1C(C)(C)C[C@]2(C)C=O [BOTRYDIAL] | 1 (≈ 3.22 µM)
Cc1ccc2c(c1C=O)[C@@](C)(C=O)CC2(C)C | 1 (≈ 4.34 µM)

System: not listed separately
Assay: Cytotoxicity against human Hs 578T cells after 24 hrs by MTT assay
Assay type: functional
Settings: read-out: ID50 (the source's name)
Procedure, shortened: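 Hs578T cells (ATCC) were maintained in DMEM with 10% FCS, 1% glutamine and 10 μg/mL insulin. Cells were seeded at 4 or 8×10^3/well and allowed to adhere overnight at 37 °C. They were exposed 24 h, in duplicate, to compounds in methanol diluted with medium, with a methanol blank. MTT (5 mg/mL stock) was added for 4 h, formazan dissolved in DMSO, and A550 measured.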

SMILES | IC50 [µg/mL]
CC(=O)O[C@H]1C[C@@H](C)[C@@H]2COC(C)(C)OC[C@@]3(C)CC(C)(C)[C@H]1[C@]23O | > 10
CC(=O)O[C@H]1C[C@@H](C)[C@@H]2COC(=O)[C@@]3(C)CC(C)(C)[C@H]1[C@]23O | > 10
C[C@@H]1CC=C2C(=C1C=O)[C@@](C)(C=O)CC2(C)C | 1 (≈ 4.3 µM)
CC(=O)O[C@H]1C[C@@H](C)[C@H](C(=O)O)[C@@]2(O)[C@@H]1C(C)(C)C[C@]2(C)CO [BOTRYOLOIC ACID] | > 10
COC(=O)[C@@]1(C)CC(C)(C)[C@@H]2[C@@H](O)C[C@@H](C)[C@H](C=O)[C@@]21O [METHYL BOTRYALOATE] | > 10
CC(=O)O[C@H]1C[C@@H](C)[C@@H]2[C@@H](O)OC[C@@]3(C)CC(C)(C)[C@H]1[C@]23O [DIHYDROBOTRYDIAL] | > 10
CC(=O)O[C@H]1C[C@@H](C)[C@@H]2[C@H](O)OC[C@@]3(C)CC(C)(C)[C@H]1[C@]23O | > 10
CC1(C)C[C@](C)(CO)c2c1ccc(CO)c2CO | > 10
CC(=O)O[C@H]1C[C@@H](C)[C@H](C=O)[C@@]2(O)[C@@H]1C(C)(C)C[C@]2(C)C=O [BOTRYDIAL] | 1 (≈ 3.22 µM)
Cc1ccc2c(c1C=O)[C@@](C)(C=O)CC2(C)C | 1 (≈ 4.34 µM)

System: not listed separately
Assay: Cytotoxicity against human U87MG cells after 24 hrs by MTT assay
Assay type: functional, U-87MG ATCC
Settings: U-87 MG, read-out: ID50 (the source's name)
Procedure, shortened: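 U87-MG glioblastoma cells (ATCC) were grown in MEM with 10% FCS, 1% sodium pyruvate and 1% nonessential amino acids. Cells were seeded at 4 or 8×10^3/well and adhered overnight at 37 °C. They were exposed 24 h, in duplicate, to methanol-dissolved compounds diluted in medium, with a methanol blank. MTT (5 mg/mL stock) was added for 4 h, formazan dissolved in DMSO, and absorbance read at 550 nm.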

SMILES | IC50 [µg/mL]
CC(=O)O[C@H]1C[C@@H](C)[C@@H]2COC(C)(C)OC[C@@]3(C)CC(C)(C)[C@H]1[C@]23O | > 10
CC(=O)O[C@H]1C[C@@H](C)[C@@H]2COC(=O)[C@@]3(C)CC(C)(C)[C@H]1[C@]23O | > 10
C[C@@H]1CC=C2C(=C1C=O)[C@@](C)(C=O)CC2(C)C | 1 (≈ 4.3 µM)
CC(=O)O[C@H]1C[C@@H](C)[C@H](C(=O)O)[C@@]2(O)[C@@H]1C(C)(C)C[C@]2(C)CO [BOTRYOLOIC ACID] | > 10
COC(=O)[C@@]1(C)CC(C)(C)[C@@H]2[C@@H](O)C[C@@H](C)[C@H](C=O)[C@@]21O [METHYL BOTRYALOATE] | > 10
CC(=O)O[C@H]1C[C@@H](C)[C@@H]2[C@@H](O)OC[C@@]3(C)CC(C)(C)[C@H]1[C@]23O [DIHYDROBOTRYDIAL] | > 10
CC(=O)O[C@H]1C[C@@H](C)[C@@H]2[C@H](O)OC[C@@]3(C)CC(C)(C)[C@H]1[C@]23O | > 10
CC1(C)C[C@](C)(CO)c2c1ccc(CO)c2CO | > 10
CC(=O)O[C@H]1C[C@@H](C)[C@H](C=O)[C@@]2(O)[C@@H]1C(C)(C)C[C@]2(C)C=O [BOTRYDIAL] | 1 (≈ 3.22 µM)
Cc1ccc2c(c1C=O)[C@@](C)(C=O)CC2(C)C | 5 (≈ 21.7 µM)

System: MDA-MB-231
Assay: Cytotoxicity against human MDA-MB-231 cells after 24 hrs by MTT assay
Assay type: functional
Settings: MDA-MB-231, 24 h, read-out: ID50 (the source's name)
Procedure, shortened: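 MDA-MB-231 cells (ATCC) were cultured in Leibovitz's L-15 with 10% FCS. Cells were seeded at 4 or 8×10^3/well and attached overnight at 37 °C. Compounds dissolved in methanol and diluted in medium were added for 24 h in duplicate, with a methanol blank. MTT (5 mg/mL stock) was added for 4 h, formazan taken up in DMSO, and A550 recorded.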

SMILES | IC50 [µg/mL]
CC(=O)O[C@H]1C[C@@H](C)[C@@H]2COC(C)(C)OC[C@@]3(C)CC(C)(C)[C@H]1[C@]23O | > 10
CC(=O)O[C@H]1C[C@@H](C)[C@@H]2COC(=O)[C@@]3(C)CC(C)(C)[C@H]1[C@]23O | > 10
C[C@@H]1CC=C2C(=C1C=O)[C@@](C)(C=O)CC2(C)C | 0.1 (≈ 0.43 µM)
CC(=O)O[C@H]1C[C@@H](C)[C@H](C(=O)O)[C@@]2(O)[C@@H]1C(C)(C)C[C@]2(C)CO [BOTRYOLOIC ACID] | > 10
COC(=O)[C@@]1(C)CC(C)(C)[C@@H]2[C@@H](O)C[C@@H](C)[C@H](C=O)[C@@]21O [METHYL BOTRYALOATE] | > 10
CC(=O)O[C@H]1C[C@@H](C)[C@@H]2[C@@H](O)OC[C@@]3(C)CC(C)(C)[C@H]1[C@]23O [DIHYDROBOTRYDIAL] | > 10
CC(=O)O[C@H]1C[C@@H](C)[C@@H]2[C@H](O)OC[C@@]3(C)CC(C)(C)[C@H]1[C@]23O | > 10
CC1(C)C[C@](C)(CO)c2c1ccc(CO)c2CO | > 10
CC(=O)O[C@H]1C[C@@H](C)[C@H](C=O)[C@@]2(O)[C@@H]1C(C)(C)C[C@]2(C)C=O [BOTRYDIAL] | 1 (≈ 3.22 µM)
Cc1ccc2c(c1C=O)[C@@](C)(C=O)CC2(C)C | 10 (≈ 43.4 µM)
